The values below come from paper PMC5614578 (Biochemistry and Biophysics Reports, 2017).

Usually EC50 stands for the concentration giving half of the maximal effect.

“Also recorded” adds a separate entry of the source. Read-outs that look alike come from different tables or passages of the source.

In assay [1] the target is T1, System xC^- cystine/glutamate antiporter (SXC) (Rattus norvegicus, UniProt A0A8I6AB70). The assay is described as follows: [14C]-cystine uptake by LPS-activated primary microglia. Format: cell-based. An outline of the steps:
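Microglia were exposed for 24 h to HBSS or LPS (in HBSS) in DMEM with 0.2 mM cystine. An aliquot of that medium was checked for glutamate release to confirm activation. Medium was then replaced and uptake was measured over 15 min in EBSS with [¹⁴C]-cystine tracer (45 μCi/μmol, 10 μM), with LPS ± test compound. Specific uptake was obtained by subtracting a background control. Values average at least four determinations.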

The target of assay [2] is T1, System xC^- cystine/glutamate antiporter (SXC). As to the kind of experiment: LPS-induced glutamate release from primary microglia. Format: cell-based. The settings on record: for Inhibition of LPS-induced glutamate release (result in words): LPS-treated rat primary microglia. A digest of the protocol:
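Rat primary microglia were taken from 14–21-day mixed glial cultures of 1–2-day pup brains by shaking at 200 rpm for 2 h at 37 °C. Cells were plated at 50,000/well on poly-D-Lys and switched after 24 h to serum-free, phenol red-free DMEM with 2 mM glutamine and 0.2 mM cystine. Test compound (8 concentrations, 10 pM–100 μM, 0.1% DMSO final, duplicate or triplicate) was added 15 min before 1 μg/ml LPS for 24 h. Extracellular glutamate was read by enzyme-coupled Amplex UltraRed fluorescence against a glutamate standard curve, with cell-free counter-screens.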

For assay [3], the system named is ferroptosis. The settings on record: read-out: EC50 for induction of ferroptosis; cited from earlier work.
For assay [4], the target named is T1, System xC^- cystine/glutamate antiporter (SXC). The settings on record: 1 mM; used for background control; stated as known, no reference given; cited from earlier work.
In assay [5] the test system is rat primary microglia. Format: cell-based. The settings on record: 24 h treatment; Pam3CSK4 10 µg/ml, poly I:C 50 µg/ml, Tat 1 µM, LPS 1 µg/ml. An outline of the steps:
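Primary microglia were isolated from neonatal rat mixed glial cultures by shaking and kept in serum-free, phenol red-free DMEM with 2 mM glutamine and 0.2 mM cystine. Cells were stimulated for 24 h with the activator. Extracellular glutamate was quantified by enzyme-coupled Amplex UltraRed fluorescence against a standard curve, linear over 0.5–64 μM glutamate.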

T1 sequence (A0A8I6AB70 1-502): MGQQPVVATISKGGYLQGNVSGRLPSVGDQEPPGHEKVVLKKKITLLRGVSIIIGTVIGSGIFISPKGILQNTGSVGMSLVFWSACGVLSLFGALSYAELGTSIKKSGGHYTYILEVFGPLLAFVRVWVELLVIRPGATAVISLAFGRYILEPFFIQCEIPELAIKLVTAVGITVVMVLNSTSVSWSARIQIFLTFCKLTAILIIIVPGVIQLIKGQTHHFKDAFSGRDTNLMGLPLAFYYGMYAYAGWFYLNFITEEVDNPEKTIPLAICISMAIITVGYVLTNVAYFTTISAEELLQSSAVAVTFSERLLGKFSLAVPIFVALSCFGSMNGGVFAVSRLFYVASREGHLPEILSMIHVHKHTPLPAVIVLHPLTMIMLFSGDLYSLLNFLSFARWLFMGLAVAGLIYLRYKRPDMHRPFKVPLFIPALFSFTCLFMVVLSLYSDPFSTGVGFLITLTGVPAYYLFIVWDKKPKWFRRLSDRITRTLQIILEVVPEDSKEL
T1 sequence (Q794F9 whole entry partner): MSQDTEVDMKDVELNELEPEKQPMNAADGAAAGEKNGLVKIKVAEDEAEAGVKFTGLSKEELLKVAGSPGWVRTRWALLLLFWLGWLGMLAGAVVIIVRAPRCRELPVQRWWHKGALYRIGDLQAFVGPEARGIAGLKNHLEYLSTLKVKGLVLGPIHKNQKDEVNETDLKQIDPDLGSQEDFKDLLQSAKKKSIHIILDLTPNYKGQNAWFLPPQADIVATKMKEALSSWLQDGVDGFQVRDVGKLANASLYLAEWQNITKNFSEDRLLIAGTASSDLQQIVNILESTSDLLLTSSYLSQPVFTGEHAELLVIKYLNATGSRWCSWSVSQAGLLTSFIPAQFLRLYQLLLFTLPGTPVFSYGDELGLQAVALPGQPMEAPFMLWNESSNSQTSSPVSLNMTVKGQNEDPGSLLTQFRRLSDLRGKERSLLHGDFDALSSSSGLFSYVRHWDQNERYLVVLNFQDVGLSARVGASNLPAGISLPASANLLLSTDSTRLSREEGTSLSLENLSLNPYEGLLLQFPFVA

With `N[C@H](C(=O)O)c1ccc(C(=O)O)cc1` [S-4CPG, (S)-4-carboxyphenyl glycine], the “Inhibition of cystine uptake (result in words)” value (from here on “Inhibition of cystine uptake”) in assay [1] is “blocked”. Moreover, the “Inhibition of LPS-induced glutamate release (result in words)” value in assay [2] is on record as “blocked”.

In the case of `CCOc1ccccc1-n1c(C(C)N2CCN(C(=O)COc3ccccc3)CC2)nc2ccccc2c1=O` (stereo not shown) [35MEW13], the “Inhibition of LPS-induced glutamate release (result in words)” value in assay [2] is reported as “abolished inhibitory activity”.

Turning to `CCOc1ccccc1-n1c(C(C)N2CCN(C(=O)COc3ccc(Cl)cc3)CC2)nc2ccccc2c1=O` (stereo not shown) [erastin], the “Inhibition of cystine uptake” value in assay [1] is “blocked”. In assay [2], the EC50 is 130 ± 40 nM and the “Inhibition of LPS-induced glutamate release (result in words)” value is listed as “blocked”. The 50% effective concentration (EC50) in assay [3] is 1200 nM.

Consider `O=C(O)c1cc(/N=N/c2ccc(S(=O)(=O)Nc3ccccn3)cc2)ccc1O` [sulfasalazine], for which the “Inhibition of cystine uptake” value in assay [1] is given as “blocked”. In addition, the “Inhibition of SXC activity (result in words)” value in assay [4] is reported as “completely inhibit”. Moreover, the “Inhibition of LPS-induced glutamate release (result in words)” value in assay [2] was “blocked”.

For `CC(C)Oc1ccccc1-n1c(CN2CCN(C(=O)COc3ccc(Cl)cc3)CC2)nc2ccccc2c1=O` [13MEW76], the “Inhibition of LPS-induced glutamate release (result in words)” value in assay [2] was “did not affect inhibitory activity”.

Consider `CCOc1ccccc1-n1c(C(C)N2CCN(C(C)=O)CC2)nc2ccccc2c1=O` (stereo not shown) [Erastin A8], for which the “Inhibition of cystine uptake” value in assay [1] is “inactive”. Further, the “Inhibition of LPS-induced glutamate release (result in words)” value in assay [2] was “abolished inhibitory activity; also recorded: inactive”.

Regarding “polyinosinic: polycytidylic acid [poly I:C]”, the “Induction of glutamate release (result in words)” value in assay [5] is on record as “Significant glutamate release”.

Take `N[C@@H](C(=O)O)c1ccc(C(=O)O)cc1` [R-4CPG]: the “Inhibition of cystine uptake” value in assay [1] is “failed to inhibit”; in assay [1] (listed as (R)-4-CPG), “did not inhibit”. The figures for the “Inhibition of LPS-induced glutamate release (result in words)” value in assay [2] and in assay [2] (listed as (R)-4-CPG) were “failed to inhibit” and “did not inhibit”, respectively.

B1: HIV-1 Tat1–86 protein: HIV-1 Tat1–86 protein obtained from Diatheva, microglia activator (protein, UniProt P04608 1-86, looked up)
Protein Tat: MEPVDPRLEPWKHPGSQPKTACTNCYCKKCCFHCQVCFITKALGISYGRKKRRQRRRAHQNSQTHQASLSKQPTSQPRGDPTGPKE
Take B1: the “Induction of glutamate release (result in words)” value in assay [5] is “Significant glutamate release”.
